# Scp-1 inhibitor = blocks human Scp-1 phosphatase activity; Q9GZU7; inhibition, % at 20 µM; Recombinant Scp1, phosphopeptide, malachite green phosphate absorbance; 340,000 tested, 0.88% active;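 active = inhibition above about 50% at 20 µM, limit read from the data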
# Target sequence (Q9GZU7 76-261 limits assumed): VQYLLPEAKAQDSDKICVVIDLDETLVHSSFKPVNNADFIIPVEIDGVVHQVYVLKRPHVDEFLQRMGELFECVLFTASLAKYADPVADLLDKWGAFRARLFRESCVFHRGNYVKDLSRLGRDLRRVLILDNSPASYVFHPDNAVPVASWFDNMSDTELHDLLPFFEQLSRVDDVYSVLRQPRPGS
#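 Test system: SCP-1 phosphatase catalytic domain, residues 76-261 | Compound dosing: One concentration, 20 µM, with 1.0% DMSO | Schedule: 45 min room-temperature reaction, 5 min colour, 30 min stabiliser | Detection: Absorbance at 630 nm | Read-out basis: % inhibition of SCP-1 phosphate liberation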
# LMPTP inh = blocks human LMPTP phosphatase | P24666 | recombinant LMPTP-A, OMFP fluorogenic substrate, fluorescence intensity | inhibition, % at 20 µM | 360,000 tested, 0.22% active;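 active = compounds that cut the enzyme signal by at least half of the control window in the single-dose screen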
# Target sequence (P24666 whole entry, looked up): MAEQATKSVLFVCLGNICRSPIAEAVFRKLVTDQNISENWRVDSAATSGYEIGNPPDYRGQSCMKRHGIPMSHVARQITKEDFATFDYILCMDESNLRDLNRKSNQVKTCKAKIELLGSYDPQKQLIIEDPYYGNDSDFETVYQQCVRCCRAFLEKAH
#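 Assay system: LMPTP-A, protein tyrosine phosphatase of low molecular weight / Medium: pH 6.0 Bis-Tris buffer with DTT and Triton X-100 / Schedule: 50 min enzyme reaction at room temperature, protected from light / Measured by: endpoint fluorescence intensity from OMFP dephosphorylation / Read-out basis: % inhibition relative to no-enzyme and uninhibited control wells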
# DNMT1 block = inhibitors of human DNMT1; DNMT1 molecular beacon, Hinp1I cleavage, fluorescence; inhibition (reported as % activation of signal), % at 10 µM; 360,000 tested, 0.83% active; in the data active = inhibition above about 50%
# SUMO1 PPI mod = alters human SUMO1 binding to SIM partners; P63165; SUMO1 binding to a labelled peptide, TR-FRET, 1 h; inhibition, % at 20 µM; 360,000 tested, 0.33% active; AID 602429; in the data active = inhibition above about 37%
# Target sequence (P63165 whole entry, looked up): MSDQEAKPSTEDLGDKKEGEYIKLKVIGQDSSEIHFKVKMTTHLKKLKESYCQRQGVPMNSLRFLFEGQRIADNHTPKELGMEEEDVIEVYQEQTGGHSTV
# STEP block = blocks human striatal-enriched tyrosine phosphatase | P54829 | recombinant STEP, OMFP fluorogenic substrate, fluorescence | inhibition, % at 20 µM | 360,000 tested, 0.25% active | AID 588621;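 active = inhibition at 20 µM, scaled per plate between control wells, above about 37%, limit read from the data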
#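 System: STEP (striatal-enriched tyrosine phosphatase) enzyme, cell-free; medium: Bis-Tris pH 6.0 buffer with DTT, detergent; dosing: 20 µM, 1% DMSO; times: reaction 20 min, ambient temperature; detection: fluorescence, 480/540 nm; read-out basis: normalized % inhibition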
# Scp1 confirm = Scp-1 (human) inhibition, single-dose confirmed; shares compounds with Scp-1 inhibitor; 2,500 tested, 61% active; recombinant SCP-1 catalytic domain, phosphate release, malachite green absorbance; inhibition, % at 20 µM; AID 540281
# MG interference = counter-screen for Scp-1 inhibitors: colorimetric interference; Colorimetric interference counterscreen, malachite green absorbance 630 nm; AID 540313; apparent inhibition (interference), % at 20 µM; shares compounds with Scp-1 inhibitor; 2,500 tested, under 10 active;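 also: compounds added after enzyme reaction finished so only phosphate colour detection is probed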
# Scp-1 Tm shift = binds human Scp-1, shifting its melting temperature. Recombinant SCP1, Sypro Orange thermal shift Tm. 1,500 tested, 25% active. thermal shift relative to vanadate control, % at 40 µM. shares compounds with Scp-1 inhibitor;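 active = substances whose mean melting-temperature shift, as a percentage of the reference inhibitor's shift, reaches about 5.3%, limit read from the data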
# Numbers stand for hits; i = inactive; nt = no result shown. In the library only some 1.7% were active in any assay of this set; here they are far more common.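 The calls were made as follows, unless noted: active = inhibition of at least 30% at 20 µM; inactive = the rest.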
SMILES,Scp-1 inhibitor,LMPTP inh,DNMT1 block,SUMO1 PPI mod,STEP block,Scp1 confirm,MG interference,others
Cc1[nH]n(-c2ccccc2)c(=O)c1N=Nc1cccc([N+](=O)[O-])c1,i,i,i,i,i,nt,nt,
CCN(CC(=O)Nc1ccccc1C(F)(F)F)C(=O)c1cc2c(s1)CCCCC2,i,i,i,i,i,nt,nt,
COc1cc(/C=C(/C#N)C(=O)Nc2ccccc2)c(Br)cc1OCc1ccc(C(=O)O)cc1,i,i,i,i,i,nt,nt,
CCCCc1c(-c2cccc(Br)c2)ncn1CCc1ccccc1OC,nt,i,nt,i,nt,nt,nt,
O=C(CCNC(=O)c1ccccc1Cl)NCCc1ccc(C(F)(F)F)cc1,i,i,i,i,i,nt,nt,
CN(Cc1ccccc1)C(=O)C1(C)CCN1C(=O)Cc1ccc(Cl)cc1Cl (stereo unspecified),nt,i,i,i,i,nt,nt,
O=C(Nc1ccc(Br)cn1)c1coc(=O)c(Br)c1,69.1,i,i,i,i,i,i,
O=C(CSc1nnnn1C1CC1)Nc1ccc(S(=O)(=O)N2CCOCC2)cc1,i,i,i,i,i,nt,nt,
Cc1cc2c(cc1C)C(c1ccccc1OC(C)C)CC(=O)N2 (stereo unspecified),i,i,i,i,i,nt,nt,
CCOc1ccccc1N1CCN(S(=O)(=O)c2ccc3c4c(cccc24)C(=O)N3)CC1,61.3,i,i,i,i,50.3,i,Scp-1 Tm shift=i
Nc1ccc2nc(SCC(=O)Nc3ccc(N4CCOCC4)c(Cl)c3)sc2c1,97.4,i,i,i,i,i,i,
COC(=O)c1ccccc1NC(=O)CSc1nc(N)cc(=O)[nH]1,56.7,i,i,i,i,34.5,i,Scp-1 Tm shift=i
Cc1ccc(-c2cc(C(=O)Nc3cccnc3)c3ccccc3n2)o1,60.1,i,50.5,i,i,57.4,i,Scp-1 Tm shift=5.7
O=C1CN(C(=S)NC(=O)c2ccccc2[N+](=O)[O-])CCN1,i,i,i,i,i,nt,nt,
O=C(N/N=C/C=C\c1ccccc1[N+](=O)[O-])c1cccs1,i,i,i,i,i,nt,nt,
C/C(=N\Nc1ccc(Cl)c(C(=O)O)c1)c1ccc[nH]1,73,i,i,i,i,59,i,Scp-1 Tm shift=17
O=c1c(Cl)c(Cl)cnn1-c1ccccc1,i,i,i,i,i,nt,nt,
CCCCCCc1cc2cc(-c3nnc(-c4cc(OC)c(OC)c(OC)c4)o3)c(=O)oc2cc1O,i,nt,nt,nt,nt,nt,nt,
COC1=C(OC)C(=O)C(CCCCCCCCCCO)=C(C)C1=O,nt,i,i,i,i,nt,nt,
CC(C)(C)C(=O)O/N=C1/C(=O)N(c2ccccc2)c2ccccc21,89.5,i,i,i,i,74.3,i,Scp-1 Tm shift=i
Cc1cccc(NC(=O)CSc2nnc(-c3ccco3)c(-c3ccco3)n2)c1,i,i,i,i,i,nt,nt,
O=C(COC(=O)c1cc(Br)ccc1O)NC12CC3CC(CC(C3)C1)C2,61.0,i,i,i,i,i,i,
Cc1ccccc1S(=O)(=O)NCc1ccc(N2CCN(C)CC2)cc1,i,i,i,i,i,nt,nt,
O=S1(=O)CC(N2CCCC2)CN1Cc1cn(Cc2ccc(Cl)cc2)nn1 (stereo unspecified),nt,i,nt,i,nt,nt,nt,
CN(CCCC1CCCC1)C(=O)c1cc(COc2ccc(F)c(F)c2)on1,63.4,i,i,i,i,i,i,
SMILES,Scp-1 inhibitor,LMPTP inh,DNMT1 block,SUMO1 PPI mod,STEP block,Scp1 confirm,MG interference,others
CNc1ccccc1C(=O)OCC(=O)N1CCN(c2ccc(OC)cc2)CC1,66,i,i,i,i,i,i,
COCCCNC(=O)CSc1ccsc1[N+](=O)[O-],i,i,i,i,i,nt,nt,
O=C1NC(=Nc2ccccc2)S/C1=C\c1cccs1,97.1,i,i,i,i,i,i,
O=C(O)COc1ccc2nsnc2c1Cl,i,i,i,i,i,nt,nt,
COC(=O)C1CCN(S(=O)(=O)CCNC(=O)c2ccc(F)cc2)CC1,i,i,i,i,i,nt,nt,
CC(C)c1ccc(Nc2ccc(C(=O)O)cc2[N+](=O)[O-])cc1,i,i,i,i,i,nt,nt,
Cc1ccc(-c2nc(N=Nc3ccc(O)cc3)n[nH]2)cc1,i,i,i,i,i,nt,nt,
Cn1nc(C(=O)Nc2ccc(-n3cnnn3)cc2)c2ccccc2c1=O,99.5,i,i,i,i,70.1,i,Scp-1 Tm shift=i
O=C(Nc1ccccc1Cl)OCC#CCOC(=O)Nc1ccccc1Cl,nt,i,i,i,i,nt,nt,
CCOC(=O)C1=C(C)c2ccccc2OC1(CC)C(=O)OCC (stereo unspecified),i,i,i,i,i,nt,nt,
Cc1ccc(-c2nc3ccc(C(=O)O)cc3nc2-c2ccc(C)cc2)cc1,61,i,i,i,i,i,i,
C/C(=N\NC(=O)c1cccc(N/N=C(\C)c2ccco2)c1)c1ccco1,60.9,i,i,i,i,61.7,i,Scp-1 Tm shift=6.1
O=c1/c(=C/c2ccccn2)sc2nc3ccccc3n12,i,i,i,i,i,nt,nt,
O=C(Nc1ccccc1F)c1cc(-c2ccco2)nc2ccccc12,68.4,i,i,i,i,51.0,i,Scp-1 Tm shift=i
O=C(Nc1nc2ccccc2s1)c1ccc(Cl)s1,i,i,i,i,i,nt,nt,
CCOC(=O)CN1C(=O)S/C(=C/c2ccc(N3CCCCC3)o2)C1=O,i,i,i,i,i,nt,nt,
O=C(Cc1ccccc1)Nc1cccc(-c2nc3ncccc3o2)c1,67.8,i,i,i,i,i,i,
O=C(O)c1cc(N/N=C/c2cccc3ccccc23)ccc1Cl,i,i,i,i,i,nt,nt,
Cn1c(SCC(=O)Nc2nncs2)nnc1C1CC1,79,i,i,i,i,53,i,Scp-1 Tm shift=5.5
CN(C)S(=O)(=O)c1cccc(NC(=O)CO/N=C(\N)c2ccccc2)c1,i,i,i,i,i,nt,nt,
Cc1c(C(=O)O)cccc1-n1c(C)cc(C=O)c1C,56.1,i,i,i,i,43.7,i,Scp-1 Tm shift=i
